These results are taken from the array DNA melting data of Ke et al. (doi:10.1101/2024.01.08.574731).

Series [1] in a line: melting temperature; fluorescence melt of hairpins on a sequencing array, two-state fit, raised by 9.35 °C to match UV melts. The settings on record: sodium 0.088 M. In short, it runs like this:
(§1)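 Cy3 fluorescence of library hairpins on a sequenced MiSeq flow cell, with annealed Cy3 and quencher oligos, was imaged in 50 mM Na-HEPES pH 8.0, 25 mM NaCl in 2.5 °C steps up to 60 °C. Signals were normalised to pre-quench Cy3 and to control variants. Melting temperature and folding enthalpy came from bootstrapped two-state fits, inverse-variance combined over four replicates. Fitted temperatures were raised by 9.35 °C to match UV melts.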

Series [2] in a line: folding enthalpy; higher = less favourable; fluorescence melt of hairpins on a sequencing array, two-state fit. The following applies: sodium 0.088 M. In short, it runs like this:
as §1

Regarding GATTCGCGAAAGCGATC (((.(((....)))))), in series [1], the Tm turned out to be 44.5 °C. Further, in series [2], the folding enthalpy is -11.6 kcal/mol.
As for GTGATCGAAAGATCCAC ((((((....))).))), the Tm in series [1] is 43.9 °C. In addition, the folding enthalpy in series [2] was -13.3 kcal/mol.
The corresponding values for GTCGTGCGAAAGCAGGAC (((.(((....))).))) are 64.5 °C and -35.9 kcal/mol.
Regarding GCCATCGGAAACGATAGC ((.((((....)))).)), the Tm in series [1] worked out at 45 °C. Besides, the folding enthalpy in series [2] was -21.6 kcal/mol.
Take GCAGCGGGAAACCGCTAC (.(((((....))))).): the Tm in series [1] turned out to be 40.2 °C. For the same sequence, the folding enthalpy in series [2] is -11.3 kcal/mol.
As for GCGGAGGACCGC ((((....)))), in series [1], the Tm was 52.4 °C. For the same sequence, the folding enthalpy in series [2] is -19.5 kcal/mol.
In the case of GGACGTCCGAAAGGATCC (((..(((....)))))), the Tm in series [1] amounted to 25.8 °C. In series [2], the folding enthalpy is -14.9 kcal/mol.
Take GATCTAGCAATAGATC ((((((....)))))): in series [1], the Tm came out at 47.6 °C. Also, the folding enthalpy in series [2] is -39.6 kcal/mol.
Take CGCCCGGAAACGGGGGCG ((((((....)))..))): the Tm in series [1] is 68.6 °C. In addition, in series [2], the folding enthalpy was -12.5 kcal/mol.
GGTGGTCCGAAAGGAACC (((..(((....)))))): the Tm in series [1] turned out to be 48.9 °C. Further, the folding enthalpy in series [2] is -14.1 kcal/mol.
Take GGAGCCCCGAAAGGGTCC (((..(((....)))))): the Tm in series [1] turned out to be 47.4 °C. Also, in series [2], the folding enthalpy is -20.4 kcal/mol.
Take GTGTTGCGAAAGCACCAC (((.(((....))).))): in series [1], the Tm stood at 51.2 °C. For the same sequence, in series [2], the folding enthalpy was -30.7 kcal/mol.
Regarding GGACCCGAAAGGGGGTCC ((((((....)))..))), the Tm in series [1] stood at 63.8 °C. The folding enthalpy in series [2] is -27.1 kcal/mol.
GCTGCCCGAAAGGGAGC (((.(((....)))))): in series [1], the Tm was found to be 57.1 °C. Moreover, in series [2], the folding enthalpy is -23 kcal/mol.
Take CGTAGACGGAAACGTACG (((..(((....)))))): in series [1], the Tm amounted to 36.9 °C. In series [2], the folding enthalpy was -16.7 kcal/mol.
Turning to CGGCTGCGGAAACGCCCG (((..(((....)))))), the Tm in series [1] was found to be 44.2 °C. In series [2], the folding enthalpy is -18.5 kcal/mol.
The matching figures for CCCCTGAAAAGGGG (((((....))))): 57.2 °C and -25.4 kcal/mol.
As to GCTGCGCGAAAGCGAGC (((.(((....)))))), the Tm in series [1] was determined as 60.4 °C. Also, the folding enthalpy in series [2] was -14.3 kcal/mol.
In the case of GTGGGACGAAAGTCTCAC (((.(((....))).))), the Tm in series [1] amounted to 60 °C. In addition, in series [2], the folding enthalpy is -36 kcal/mol.
With GGTCGCACGAAAGTGACC (((..(((....)))))), the Tm in series [1] is 49.6 °C. In addition, the folding enthalpy in series [2] is -18.1 kcal/mol.
Consider GAATCCGGAAACGGGTTC (((.(((....))).))), for which the Tm in series [1] came out at 52.2 °C. Moreover, the folding enthalpy in series [2] is -33.5 kcal/mol.
For the sequence GCTCACGAAAGTGCGAGC ((((((....)))..))), the Tm in series [1] turned out to be 38.7 °C. Moreover, the folding enthalpy in series [2] was -19.8 kcal/mol.
Consider GCCAAACGAAAGTTCGGC (((.(((....))).))), for which the Tm in series [1] was found to be 51.3 °C. In addition, the folding enthalpy in series [2] was -36.8 kcal/mol.
On to GATCGGGTGCCCGATC ((((((....)))))), for which the Tm in series [1] came to 60.1 °C. Further, the folding enthalpy in series [2] is -36.7 kcal/mol.
The matching figures for GGGGAAGGAAACTTCTCC ((.((((....)))).)): 45.4 °C and -35.5 kcal/mol.
GGATTAGGAAACTAGTCC (((.(((....))).))): the Tm in series [1] came out at 37.2 °C. In addition, in series [2], the folding enthalpy was -25.2 kcal/mol.
For the sequence GAGCACGAAAGTGGACTC ((((((....)))..))), the Tm in series [1] stood at 48.7 °C. In series [2], the folding enthalpy was -14.2 kcal/mol.
The matching figures for GATCACCTCGGTGATC ((((((....)))))): 65.4 °C and -37.5 kcal/mol.
The matching figures for GACGTTGGAAACAATGTC (((.(((....))).))): 48.4 °C and -37.3 kcal/mol.
For GTGGCAGCGAAAGCTCAC (((..(((....)))))), the Tm in series [1] came out at 43.7 °C. For the same sequence, in series [2], the folding enthalpy was -12.4 kcal/mol.
